Compound activity from PubChem BioAssay.
An excerpt weighted towards active compounds, which were near 2% of everything screened.
RAD54 branch: RAD54 (human) branch migration inhibition; RAD54 Holliday junction branch migration, FAM/BHQ fluorescence; hit rate 0.14% among 360,000; Q92698; inhibition, % at 10.4 µM;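 active means mean normalized replicate activity at least 40 and at least half of replicates scoring 40 or more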;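 further: 0% = median of neutral control wells and 100% = median of positive control wells; inhibitors cause a drop in the FAM fluorescence signal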
Xi reactivation: activators of X-chromosome reactivation in mouse fibroblasts; XiGFP mouse fibroblasts, % GFP-positive cells imaging, 3 d; cells co-treated with 5-aza-dC sensitizer; scaled so ellipticine positive control = 100%; activation, % at 7.58 µM; hit rate 0.055% among 360,000;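 active means mean normalized replicate activation at least 10% and every replicate at or above 10%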;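 further: 0% = median of on-plate neutral control wells and 100% = ellipticine 6 µM median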
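System: 68-5-11 XiGFP fibroblast line; Timing: 3 days compound exposure; Compound dosing: one concentration, pinned; Benchmarks: positive control ellipticine, 6 µM final; Buffer or medium: DMEM containing 5-aza-dC.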
E-selectin induc: induces E-selectin expression in human endothelial cells; P16581; HUVEC E-selectin immunofluorescence imaging; normalized: neutral wells 0, TNF-alpha wells 100; activation, % at 7.58 µM; hit rate 0.37% among 260,000;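 active means mean E-selectin-positive cell signal at least 10% of the positive control, reached in at least 60% of replicates, without over 20% cell loss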
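System: HUVEC / Compound: single concentration / Signal: immunofluorescence imaging / Read-out: percent E-selectin-positive cells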
PglD inh: blocks C. jejuni PglD acetyltransferase activity; purified PglD enzyme, DTNB colorimetric CoA detection; inhibition, % at 12.5 µM; hit rate 0.098% among 360,000; in the data active means inhibition above about 16%, passing the limit was not always enough
RAD52 inh: RAD52 (human) annealing inhibition; recombinant RAD52 DNA annealing, FRET fluorescence; AID 651710; hit rate 0.46% among 360,000; P43351; inhibition, % at 18.7 µM;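 active means every replicate showing at least 50% inhibition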
Target sequence (P43351 whole entry, looked up): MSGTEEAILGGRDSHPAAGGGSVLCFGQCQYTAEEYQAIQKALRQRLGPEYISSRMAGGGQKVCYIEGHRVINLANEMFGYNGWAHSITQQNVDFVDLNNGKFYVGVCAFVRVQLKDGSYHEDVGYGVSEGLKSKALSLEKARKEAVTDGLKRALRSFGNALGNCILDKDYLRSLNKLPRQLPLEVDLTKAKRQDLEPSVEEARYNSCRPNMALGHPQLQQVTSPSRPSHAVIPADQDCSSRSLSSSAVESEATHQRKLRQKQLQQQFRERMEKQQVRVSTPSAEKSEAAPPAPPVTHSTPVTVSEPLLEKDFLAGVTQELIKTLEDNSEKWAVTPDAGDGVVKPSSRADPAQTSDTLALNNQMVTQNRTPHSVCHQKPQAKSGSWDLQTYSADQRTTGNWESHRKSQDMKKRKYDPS
rRNA inh HTS: inhibitors of bacterial rRNA selective over humanized ribosomes. E. coli WT GFP vs humanized-ribosome RFP mutants, fluorescence, 24 h; active compounds read low; DMSO median 0, no signal -100. hit rate 1.6% among 350,000. AID 720706. GFP signal change (wild-type ribosome), % (concentration not given with the values);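 active means significant combined selectivity score with lowered wild-type GFP, culture density cut under 30%, mutant RFP and density less affected; inactive means any of these conditions unmet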
Active calls of the source: *; / = no result shown.

SMILES	RAD54 branch	Xi reactivation	E-selectin induc	PglD inh	RAD52 inh	rRNA inh HTS
COc1ccc(C)cc1NC(=O)NNC(=O)C1CCC(C(C)(C)C)CC1 (stereo unspecified)	-7	0	2	-4	-5	-17*
O=C(c1ccccc1)N1C[C@@H]2[C@H](c3ccccc31)[C@H](CO)N2S(=O)(=O)c1ccccc1	0	0	0	4	-2	-1
CCOC(=O)C1CCCN(C(=O)c2cc(S(=O)(=O)N(C)C)ccc2N2CCCC2)C1 (stereo unspecified)	0	0	428*	-5	-11	-1
CN1CCN(CC(=O)Nc2nc3ccccc3s2)CC1	7	0	/	4	-4	11
CC=Cc1ccc2n(c1=O)C[C@H]1[C@H](CO)[C@@H](C(=O)NCC)N(Cc3nccs3)[C@@H]21 (mixture of isomers)	-10	0	0	2	-12	2
O=C(NNC(=S)Nc1ccc(F)cc1)C1CC1c1ccc(Cl)cc1 (stereo unspecified)	/	0	-1	/	-15	-52*
CN1CCN(C(=O)C[C@H]2CC[C@@H]3[C@H](COC[C@@H](O)CN3C(=O)Nc3ccc(Cl)cc3)O2)CC1	4	0	0	0	5	-27*
CCC(C(=O)NCCc1ccc(C)cc1)n1nc(C)c2c(C)n(-c3ccccc3)nc2c1=O (stereo unspecified)	-17	0	0	1	-7	-21*
Cc1cc(N=Nc2ccc(C)c(N=Nc3cc(C)c(N)cc3N)c2)c(N)cc1N	101*	0	0	-11	80*	-6
CCCC(=O)Nc1ccc2c(c1)C(=O)N(C)[C@H]1CC[C@@H](CC(=O)NCCc3ccncc3)O[C@H]1CO2	1	0	0	1	0	1
CN(C)C(=O)C[C@H]1C=C[C@@H](NC(=O)Nc2cccc(F)c2)[C@@H](CO)O1	5	0	0	0	10	3
CCOc1ccc(OCCSc2nc3ccccc3[nH]2)cc1	-2	/	/	8	-22	-28*
COC(=O)[C@@]1(C)[C@H]2C(=O)N(Cc3ccccc3)C(=O)[C@H]2[C@H]2CN=C(SCc3ccc(Cl)cc3)N21	10	0	/	2	-7	-21*
Cc1ccc(S(=O)(=O)Nc2ccc3c(c2)C(=O)N([C@@H](C)CO)C[C@H](C)[C@H](CN(C)S(=O)(=O)c2ccc(F)cc2)O3)cc1	/	0	5	/	12	-3
O=c1oc(-c2ccccc2)nc2sc3c(c12)CCCC3	-19	/	/	-2	/	/
Cc1cccc(N2CCN(C(=O)N3CCCCC3)CC2)c1C	/	0	1	/	-13	-36*
CN(C)c1ccc(/C(=N\O)C(F)(F)F)cc1	-3	/	/	0	-12	-31*
CC(C)c1ccc(OCC(=O)NNC(=O)c2cnccn2)cc1	/	0	/	/	-20	-28*
C[C@@H]1CN([C@H](C)CO)C(=O)c2cc(NS(=O)(=O)c3ccc(Cl)cc3)ccc2O[C@@H](C)CCCCO[C@H]1CN(C)S(=O)(=O)c1ccc(Cl)cc1	-19	0	0	1	/	-8
COc1ccc(N(C2=NCCCS2)S(=O)(=O)c2ccc(C(C)(C)C)cc2)cc1	-4	0	3	-7	-12	4
C[C@@H]1CN([C@H](C)CO)C(=O)Cc2cc(NS(=O)(=O)c3ccc(Cl)cc3)ccc2O[C@@H]1CN(C)S(=O)(=O)c1ccc(F)cc1	-5	-1	-1	-1	18	-1
COC(=O)c1sc(=S)n(Cc2ccccc2)c1C	-9	0	/	6	-10	-24*
Cc1nnn(C23CC4CC(CC(CC(=O)Nc5ccc(C)c(C)c5)(C4)C2)C3)n1	-7	0	/	-2	-19	-19*
C/C=C/c1ccc([C@H]2[C@@H](CO)N3C(=O)CN(C(=O)c4ccncc4)C[C@@H]23)cc1	/	0	0	/	8	-1
COc1ccc(NC(=O)N2[C@@H]3CNC[C@H]2C3c2ccc(-c3ccc(OC)cc3)cc2)cc1 (stereo partly specified)	/	0	0	/	2	4
SMILES	RAD54 branch	Xi reactivation	E-selectin induc	PglD inh	RAD52 inh	rRNA inh HTS
Cc1noc(C)c1NC(=O)N(C)C[C@@H]1OCCCC[C@@H](C)Oc2ccc(NS(=O)(=O)c3cn(C)cn3)cc2C(=O)N([C@H](C)CO)C[C@@H]1C	-6	-1	0	-1	/	-1
COC(=O)c1sc(C(F)(F)F)c(-c2ccccc2)c1S(=O)(=O)N1CCCC1	-4	0	0	-3	-6	-26*
COc1ccc(S(=O)(=O)Nc2cccc3c2O[C@H](CN(C)S(=O)(=O)c2c(C)noc2C)[C@@H](C)CN([C@@H](C)CO)C3=O)cc1	/	1	13	/	2	-1
COc1ccc(/C=N/Nc2cc(C)nc3ccc(Br)cc23)cc1	119*	0	0	-8	4	-22
COc1ccc(NC(=O)NC[C@H]2CC[C@H]3[C@H](CN3Cc3ccccc3C(=O)O)O2)cc1	/	/	/	/	54*	/
COc1ccc(S(=O)(=O)N2CCC(O)(c3ccc(Cl)cc3)CC2)cc1	-24	/	/	0	/	/
CS(=O)(=O)N1[C@H](C(=O)NCCc2ccncc2)[C@@H](CO)[C@@H]2Cn3c(ccc(C4=CCCC4)c3=O)[C@@H]21	4	1	0	-2	-46	5
COc1cc(C2C3=C(CC(C)(C)CC3=O)NC3=C2C(=O)c2ccccc23)ccc1O (stereo unspecified)	-2	0	0	5	8	-31*
Cc1cccc(Nc2c(F)c(F)c(F)c(F)c2C(=O)O)c1	/	1	/	/	-20	-30*
Cc1cc(C)nc(-n2nc(C)c(Sc3ccc(F)cc3)c2N)n1	-10	/	/	1	-2	-40*
COCC#Cc1ccc([C@H]2[C@H]3CN(C(=O)CN(C)C)CCCCN3[C@H]2CO)cc1	-1	0	0	0	-19	7
COc1ccc(NCC(=O)Nc2ccc(Cl)cc2C)c(OC)c1	-5	/	/	1	-16	-19*
C/C=C/c1cnc2c(c1)C(=O)N([C@@H](C)CO)C[C@@H](C)[C@@H](CN(C)C(=O)CN1CCOCC1)O2	1	-1	0	-2	9	4
COc1ccc(CNc2ccc(C)c(C)c2)c(OC)c1OC	/	0	2	/	-2	-20*
CC(C)NC(=O)Nc1ccc2c(c1)C(=O)N([C@@H](C)CO)C[C@H](C)[C@@H](CN(C)C(=O)c1ccccc1)OCCCC[C@@H](C)O2	-3	0	0	3	5	-1
COCCNC(=O)C[C@H]1CC[C@H]2[C@@H](COC[C@@H](O)CN2C(=O)Nc2ccccc2OC)O1	-1	0	0	-3	-11	1
CCOc1ccc(NC(=S)NCc2cccnc2)cc1	-10	0	3	-1	0	-20*
